Values after ≈ are worked out from the molar mass of the structure shown.
Key:
Acinetobacter baumannii [1] = experiment: Antibacterial activity against panel of 198 clinical isolates Acinetobacter baumannii assessed as inhibition of bacterial growth by microdilution method; format: functional
Acinetobacter baumannii [2] = experiment: Antibacterial activity against carbapenem susceptible Acinetobacter baumannii isolate PR-340 assessed as bacterial growth inhibition by microdilution method; format: functional
How it was run: (§1)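 Broth microdilution MIC in iron-depleted (Chelex resin-treated) cation-adjusted Mueller-Hinton broth, following the protocol used for siderophore-containing antibiotics. Inoculum was lowered to 6 × 10^4 cfu/mL.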

Acinetobacter baumannii [3] = experiment: Antibacterial activity against carbapenem resistant Acinetobacter baumannii isolate PR-351 assessed as bacterial growth inhibition by microdilution method; format: functional
How it was run: (§2)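 Broth microdilution in Chelex-treated, iron-depleted cation-adjusted Mueller-Hinton broth, following the protocol used for siderophore-containing antibiotics; inoculum lowered to 6 × 10^4 cfu/mL; MIC read as growth inhibition, in μg/mL.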

Acinetobacter baumannii [4] = experiment: Antibacterial activity against carbapenem resistant Acinetobacter baumannii isolate PR-399 assessed as bacterial growth inhibition by microdilution method; format: functional; how it was run: as §2
[5] = Antibacterial activity against carbapenem susceptible Acinetobacter nosocomialis isolate PR-491 assessed as bacterial growth inhibition by microdilution method; format: functional; how it was run: as §1
Acinetobacter baumannii [6] = experiment: Antibacterial activity against carbapenem susceptible Acinetobacter baumannii isolate PR-464 assessed as bacterial growth inhibition by microdilution method; format: functional; how it was run: as §1
Acinetobacter baumannii [7] = experiment: Antibacterial activity against carbapenem resistant Acinetobacter baumannii isolate PR-314 assessed as inhibition of bacterial growth at 1:1 compound to sulbactam concentration by microdilution method; format: functional
How it was run: (§3)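 Iron-depleted (Chelex-treated) cation-adjusted Mueller-Hinton broth microdilution; inoculum 6 × 10^4 cfu/mL. Test agent and sulbactam mixed 1:1 by mass and serially 2-fold diluted together. MIC in μg/mL.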

Acinetobacter baumannii [8] = experiment: Antibacterial activity against carbapenem resistant Acinetobacter baumannii isolate PR-326 assessed as inhibition of bacterial growth at 1:1 compound to sulbactam concentration by microdilution method; format: functional; how it was run: as §3
Acinetobacter baumannii [9] = experiment: Antibacterial activity against carbapenem resistant Acinetobacter baumannii isolate PR-342 assessed as inhibition of bacterial growth at 1:1 compound to sulbactam concentration by microdilution method; format: functional; how it was run: as §3
Acinetobacter baumannii [10] = experiment: Antibacterial activity against carbapenem resistant Acinetobacter baumannii isolate PR-351 assessed as inhibition of bacterial growth at 1:1 compound to sulbactam concentration by microdilution method; format: functional; how it was run: as §3
Acinetobacter baumannii [11] = experiment: Antibacterial activity against carbapenem resistant Acinetobacter baumannii isolate PR-380 assessed as inhibition of bacterial growth at 1:1 compound to sulbactam concentration by microdilution method; format: functional; how it was run: as §3
Acinetobacter baumannii [12] = experiment: Antibacterial activity against carbapenem resistant Acinetobacter baumannii isolate PR-387 assessed as inhibition of bacterial growth at 1:1 compound to sulbactam concentration by microdilution method; format: functional; how it was run: as §3
Acinetobacter baumannii [13] = experiment: Antibacterial activity against carbapenem resistant Acinetobacter baumannii isolate PR-423 assessed as inhibition of bacterial growth at 1:1 compound to sulbactam concentration by microdilution method; format: functional; how it was run: as §3
[14] = Antibacterial activity against carbapenem susceptible Acinetobacter nosocomialis isolate PR-362 assessed as inhibition of bacterial growth at 1:1 compound to sulbactam concentration by microdilution method; format: functional
How it was run: (§4)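 Broth microdilution MIC in Chelex-treated, iron-depleted cation-adjusted Mueller-Hinton broth, inoculum 6 × 10^4 cfu/mL. Compound and sulbactam combined 1:1 by mass in a 2-fold dilution series.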

[15] = Antibacterial activity against carbapenem susceptible Acinetobacter nosocomialis isolate PR-412 assessed as inhibition of bacterial growth at 1:1 compound to sulbactam concentration by microdilution method; format: functional; how it was run: as §1
[16] = Antibacterial activity against carbapenem susceptible Acinetobacter nosocomialis isolate PR-491 assessed as inhibition of bacterial growth at 1:1 compound to sulbactam concentration by microdilution method; format: functional; how it was run: as §4
Acinetobacter baumannii [17] = experiment: Antibacterial activity against carbapenem susceptible Acinetobacter baumannii isolate PR-434 assessed as inhibition of bacterial growth at 1:1 compound to sulbactam concentration by microdilution method; format: functional; how it was run: as §4
Acinetobacter baumannii [18] = experiment: Antibacterial activity against carbapenem susceptible Acinetobacter baumannii isolate PR-452 assessed as inhibition of bacterial growth at 1:1 compound to sulbactam concentration by microdilution method; format: functional; how it was run: as §1
Acinetobacter baumannii [19] = experiment: Antibacterial activity against carbapenem resistant Acinetobacter baumannii isolate PR-325 assessed as inhibition of bacterial growth in presence of 20 ug/ml sulbactam by microdilution method; format: functional; conditions: dose 20 µg/ml
Acinetobacter baumannii [20] = experiment: Antibacterial activity against carbapenem resistant Acinetobacter baumannii isolate PR-380 assessed as inhibition of bacterial growth in presence of 20 ug/ml sulbactam by microdilution method; format: functional; conditions: dose 20 µg/ml
Acinetobacter baumannii [21] = experiment: Antibacterial activity against carbapenem resistant Acinetobacter baumannii isolate PR-459 assessed as inhibition of bacterial growth in presence of 20 ug/ml sulbactam by microdilution method; format: functional; conditions: dose 20 µg/ml
Acinetobacter baumannii [22] = experiment: Antibacterial activity against carbapenem resistant Acinetobacter baumannii isolate PR-482 assessed as inhibition of bacterial growth in presence of 20 ug/ml sulbactam by microdilution method; format: functional; conditions: dose 20 µg/ml; how it was run: as §1
[23] = Antibacterial activity against carbapenem susceptible Acinetobacter nosocomialis isolate PR-412 assessed as inhibition of bacterial growth in presence of 20 ug/ml sulbactam by microdilution method; format: functional; conditions: dose 20 µg/ml
How it was run: (§5)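 MIC by broth microdilution using iron-depleted (Chelex-treated) cation-adjusted Mueller-Hinton broth and 6 × 10^4 cfu/mL inoculum. Compound serially diluted with sulbactam held constant at 20 μg/mL.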

[24] = Antibacterial activity against carbapenem susceptible Acinetobacter nosocomialis isolate PR-491 assessed as inhibition of bacterial growth in presence of 20 ug/ml sulbactam by microdilution method; format: functional; conditions: dose 20 µg/ml; how it was run: as §5
Acinetobacter baumannii [25] = experiment: Antibacterial activity against carbapenem susceptible Acinetobacter baumannii isolate PR-434 assessed as inhibition of bacterial growth in presence of 20 ug/ml sulbactam by microdilution method; format: functional; conditions: dose 20 µg/ml; how it was run: as §5
[26] = Metabolic stability in human microsomes assessed as half life; format: ADME, Microsome
COX-1 = COX-1 (Homo sapiens, UniProt P23219); experiment: Inhibition of COX-1 (unknown origin) at 30 uM
PDE3A = PDE3A (Homo sapiens, UniProt Q14432); experiment: Inhibition of PDE3A (unknown origin) at 30 uM
Pseudomonas aeruginosa [27] = experiment: Antibacterial activity against wild type Pseudomonas aeruginosa isolate PR-567 assessed as inhibition of bacterial growth by microdilution method; format: functional; how it was run: as §1
Pseudomonas aeruginosa [28] = experiment: Antibacterial activity against wild type Pseudomonas aeruginosa isolate PR-604 assessed as inhibition of bacterial growth by microdilution method; format: functional; how it was run: as §1
Pseudomonas aeruginosa [29] = experiment: Antibacterial activity against wild type Pseudomonas aeruginosa isolate PR-651 leucine at 533 residue assessed as inhibition of bacterial growth by microdilution method; format: functional; how it was run: as §1
[30] = Plasma concentration in SC dosed CD-1 mouse treated four times at 6 hrs interval measured after 0.167 hrs; format: ADME, organism-based
How it was run: (§6)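 CD-1 mice dosed SC at 50 mg/kg. Plasma sampled at 0.167 to 24 h, three individual mice per time point, reported as mean and SD in ng/mL.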

[31] = Plasma concentration in SC dosed CD-1 mouse treated four times at 6 hrs interval measured after 4 hrs; format: ADME, organism-based; how it was run: as §6
[32] = Plasma concentration in SC dosed CD-1 mouse treated four times at 6 hrs interval measured after 6 hrs; format: ADME, organism-based; how it was run: as §6
[33] = Plasma concentration in SC dosed CD-1 mouse treated four times at 6 hrs interval measured after 8 hrs; format: ADME, organism-based; how it was run: as §6
Acinetobacter baumannii [34] = experiment: Antibacterial activity against carbapenem susceptible Acinetobacter baumannii isolate PR-340 assessed as inhibition of bacterial growth at 1:1 compound to sulbactam concentration by microdilution method

Sequence of PDE3A (Q14432 whole entry): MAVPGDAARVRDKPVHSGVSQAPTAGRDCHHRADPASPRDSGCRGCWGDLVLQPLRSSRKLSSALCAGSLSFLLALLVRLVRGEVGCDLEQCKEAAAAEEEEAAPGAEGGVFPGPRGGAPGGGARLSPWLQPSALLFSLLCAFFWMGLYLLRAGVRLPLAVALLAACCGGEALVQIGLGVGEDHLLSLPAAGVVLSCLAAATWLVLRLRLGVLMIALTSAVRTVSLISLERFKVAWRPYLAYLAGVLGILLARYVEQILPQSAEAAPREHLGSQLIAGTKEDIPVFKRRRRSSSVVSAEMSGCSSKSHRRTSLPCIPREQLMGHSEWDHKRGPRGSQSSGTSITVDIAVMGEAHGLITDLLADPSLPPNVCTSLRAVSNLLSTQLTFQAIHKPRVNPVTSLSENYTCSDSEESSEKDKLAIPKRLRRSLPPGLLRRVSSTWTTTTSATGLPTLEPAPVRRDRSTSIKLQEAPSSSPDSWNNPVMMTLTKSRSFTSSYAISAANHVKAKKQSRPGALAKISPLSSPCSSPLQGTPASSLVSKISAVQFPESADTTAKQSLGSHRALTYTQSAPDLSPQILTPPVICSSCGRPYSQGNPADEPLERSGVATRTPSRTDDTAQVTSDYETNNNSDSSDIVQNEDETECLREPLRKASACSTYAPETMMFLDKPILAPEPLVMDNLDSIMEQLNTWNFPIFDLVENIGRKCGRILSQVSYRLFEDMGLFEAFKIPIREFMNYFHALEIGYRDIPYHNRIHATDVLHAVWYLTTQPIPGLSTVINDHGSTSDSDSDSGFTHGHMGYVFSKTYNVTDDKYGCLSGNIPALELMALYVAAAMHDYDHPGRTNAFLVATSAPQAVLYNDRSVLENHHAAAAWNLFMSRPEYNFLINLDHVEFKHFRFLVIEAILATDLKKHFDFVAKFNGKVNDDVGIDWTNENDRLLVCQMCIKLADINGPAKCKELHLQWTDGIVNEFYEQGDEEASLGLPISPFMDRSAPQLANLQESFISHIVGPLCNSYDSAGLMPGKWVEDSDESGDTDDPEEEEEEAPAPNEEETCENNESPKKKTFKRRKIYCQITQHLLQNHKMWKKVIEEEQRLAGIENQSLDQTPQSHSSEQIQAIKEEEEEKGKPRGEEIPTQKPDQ
Sequence of COX-1 (P23219 whole entry): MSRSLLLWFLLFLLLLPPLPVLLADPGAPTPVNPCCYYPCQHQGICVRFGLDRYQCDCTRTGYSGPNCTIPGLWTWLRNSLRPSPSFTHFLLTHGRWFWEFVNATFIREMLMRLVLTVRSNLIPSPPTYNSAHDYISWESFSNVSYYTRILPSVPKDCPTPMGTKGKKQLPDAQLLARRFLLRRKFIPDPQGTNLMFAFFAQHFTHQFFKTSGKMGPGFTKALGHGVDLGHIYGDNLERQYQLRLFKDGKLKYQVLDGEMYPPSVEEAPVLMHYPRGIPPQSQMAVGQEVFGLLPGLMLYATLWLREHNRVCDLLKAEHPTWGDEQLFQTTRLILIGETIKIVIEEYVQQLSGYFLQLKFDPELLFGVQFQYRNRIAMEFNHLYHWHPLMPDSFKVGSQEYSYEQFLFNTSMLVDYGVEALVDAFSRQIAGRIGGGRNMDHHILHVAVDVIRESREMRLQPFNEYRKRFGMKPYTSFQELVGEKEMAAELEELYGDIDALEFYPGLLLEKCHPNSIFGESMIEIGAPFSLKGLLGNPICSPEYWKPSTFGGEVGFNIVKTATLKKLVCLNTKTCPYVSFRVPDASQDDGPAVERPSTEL

Which MIC50 (Acinetobacter baumannii [1]) does the source give for `CC(C)(O/N=C(\C(=O)N[C@H]1CN2CC(C(=O)NCCN3C(=O)c4cc(O)c(O)cc4C3=O)=C(C(=O)O)N2C1=O)c1nc(N)sc1Cl)C(=O)O` here?
Its MIC50 is 0.5 µg/mL (≈ 0.693 µM).

And the MIC90 (Acinetobacter baumannii [1])?
Its MIC90 is greater than 16 µg/mL.

And the MIC (Acinetobacter baumannii [2])?
Its MIC is greater than 16 µg/mL.

And the MIC (Acinetobacter baumannii [3])?
Its MIC is greater than 16 µg/mL.

And the MIC (Acinetobacter baumannii [4])?
The MIC was greater than 16 µg/mL.

What about the MIC [5] of the same molecule?
The MIC was greater than 16 µg/mL.

What about the MIC (Acinetobacter baumannii [6]) of the same molecule?
Its MIC is greater than 16 µg/mL.

And the MIC (Acinetobacter baumannii [7])?
The MIC was 4 µg/mL.

What about the MIC (Acinetobacter baumannii [8]) of the same molecule?
The MIC was 2 µg/mL.

What about the MIC (Acinetobacter baumannii [9]) of the same molecule?
Its MIC is greater than 16 µg/mL.

And the MIC (Acinetobacter baumannii [10])?
Its MIC is 16 µg/mL.

What about the MIC (Acinetobacter baumannii [11]) of the same molecule?
Its MIC is 16 µg/mL.

And the MIC (Acinetobacter baumannii [12])?
The MIC was 16 µg/mL.

And the MIC (Acinetobacter baumannii [13])?
The MIC was 8 µg/mL.

And the MIC [14]?
The MIC was no more than 0.25 µg/mL.

What about the MIC [15] of the same molecule?
Its MIC is 1 µg/mL.

What about the MIC [16] of the same molecule?
Its MIC is 0.5 µg/mL.

And the MIC (Acinetobacter baumannii [17])?
The MIC was 2 µg/mL.

What about the MIC (Acinetobacter baumannii [18]) of the same molecule?
Its MIC is no more than 0.25 µg/mL.

What about the MIC (Acinetobacter baumannii [19]) of the same molecule?
Its MIC is greater than 16 µg/mL.

And the MIC (Acinetobacter baumannii [20])?
Its MIC is no more than 0.25 µg/mL.

What about the MIC (Acinetobacter baumannii [21]) of the same molecule?
Its MIC is 4 µg/mL.

What about the MIC (Acinetobacter baumannii [22]) of the same molecule?
Its MIC is no more than 0.25 µg/mL.

What about the MIC [23] of the same molecule?
Its MIC is no more than 0.25 µg/mL.

What about the MIC [24] of the same molecule?
Its MIC is no more than 0.25 µg/mL.

And the MIC (Acinetobacter baumannii [25])?
The MIC was no more than 0.25 µg/mL.

What about the t1/2 [26] of the same molecule?
Its t1/2 is greater than 1 h.

And the inhibition at 30 µM (COX-1)?
The inhibition at 30 µM was greater than 50%.

What about the inhibition at 30 µM (PDE3A) of the same molecule?
Its inhibition at 30 µM is greater than 50%.

What about the MIC (Pseudomonas aeruginosa [27]) of the same molecule?
The MIC was no more than 0.25 µg/mL.

And the MIC (Pseudomonas aeruginosa [28])?
Its MIC is no more than 0.25 µg/mL.

What about the MIC (Pseudomonas aeruginosa [29]) of the same molecule?
The MIC was greater than 16 µg/mL.

What about the concentration at 0.167 h [30] of the same molecule?
The concentration at 0.167 h was 47400 ng/mL.

What about the concentration at 4 h [31] of the same molecule?
The concentration at 4 h was 1340 ng/mL.

What about the concentration at 6 h [32] of the same molecule?
The concentration at 6 h was 1320 ng/mL.

And the concentration at 8 h [33]?
The concentration at 8 h was 1200 ng/mL.

What about the MIC (Acinetobacter baumannii [34]) of the same molecule?
The MIC was 1 µg/mL.

— ChEMBL document CHEMBL4842318, “A γ-lactam siderophore antibiotic effective against multidrug-resistant Pseudomonas aeruginosa, Klebsiella pneumoniae, and Acinetobacter spp” (Eur J Med Chem, 2021)
